Laboratory results: ChEMBL document CHEMBL3046951, “Volatile constituents from the leaves of Callicarpa japonica Thunb. and their antibacterial activities” (2004)

How the values were obtained:
Type in all cases: functional
Staphylococcus aureus [1] = assay: Antimicrobial activity against Staphylococcus aureus ATCC 25923 assessed as growth inhibition rate at 6.8 mg/l after 72 hr by spectrophotometry; settings: ATCC 25923, 72 h, read-out: GI
Summary of the method: (§1)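 Staphylococcus aureus ATCC 25923 grown at 37 °C in tryptic soy broth, using an 18 h subculture of a 24 h culture. Individual leaf-volatile compounds (>95% purity) were tested. Bioscreen C optical density was recorded every 24 h for 72 h and compared with a 10% Tween 80 control.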

Vibrio parahaemolyticus [2] = assay: Antimicrobial activity against Vibrio parahaemolyticus ATCC 33844 assessed as growth inhibition rate at 3.4 mg/l after 72 hr by spectrophotometry; settings: ATCC 33844, 72 h, read-out: GI
Summary of the method: (§2)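 Vibrio parahaemolyticus ATCC 33844 grown at 37 °C in tryptic soy broth with 3% (w/v) NaCl, using an 18 h subculture of a 24 h culture. Pure compounds (>95% purity) were tested. Bioscreen C optical density was read every 24 h for 72 h against a 10% Tween 80 control.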

Salmonella typhimurium [3] = assay: Antimicrobial activity against Salmonella enterica subsp. enterica serovar Typhimurium ATCC 14028 assessed as growth inhibition rate at 0.34 mg/l after 72 hr by spectrophotometry; settings: ATCC 14028, 72 h, read-out: GI
Summary of the method: (§3)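 Salmonella Typhimurium ATCC 14028 grown in nutrient broth at 30 °C, precultured 24 h, then subcultured 1:100 for 18 h before testing. Single volatile compounds (>95% pure) were added. OD was read every 24 h over 72 h in a Bioscreen C, with 10% Tween 80 as the comparison control.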

Escherichia coli [4] = assay: Antimicrobial activity against Escherichia coli O157:H7 ATCC 43894 assessed as growth inhibition rate at 0.34 mg/l after 72 hr by spectrophotometry; settings: O157:H7 ATCC 43894, 72 h, read-out: GI
Escherichia coli [5] = assay: Antimicrobial activity against Escherichia coli O157:H7 ATCC 43894 assessed as growth inhibition rate at 6.8 mg/l after 72 hr by spectrophotometry; settings: O157:H7 ATCC 43894, 72 h, read-out: GI
Bacillus cereus [6] = assay: Antimicrobial activity against Bacillus cereus ATCC 11778 assessed as growth inhibition rate at 6.8 mg/l after 72 hr by spectrophotometry; settings: ATCC 11778, 72 h, read-out: GI
Summary of the method: (§4)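 Pure volatile compounds (purity >95%; one at 90%) were tested against B. cereus ATCC 11778. The strain was grown at 30 °C in nutrient broth for 24 h, then subcultured for 18 h. Optical density was read in a Bioscreen C every 24 h for 72 h, with 10% Tween 80 as the control.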

Staphylococcus aureus [7] = assay: Antimicrobial activity against Staphylococcus aureus ATCC 25923 assessed as growth inhibition rate at 0.68 mg/l after 72 hr by spectrophotometry; settings: ATCC 25923, 72 h, read-out: GI; summary of the method: as §1
Bacillus cereus [8] = assay: Antimicrobial activity against Bacillus cereus ATCC 11778 assessed as growth inhibition rate at 0.68 mg/l after 72 hr by spectrophotometry; settings: ATCC 11778, 72 h, read-out: GI; summary of the method: as §4
Listeria monocytogenes [9] = assay: Antimicrobial activity against Listeria monocytogenes ATCC 19111 assessed as growth inhibition rate at 3.4 mg/l after 72 hr by spectrophotometry; settings: ATCC 19111, 72 h, read-out: GI
Summary of the method: (§5)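 L. monocytogenes was grown at 30 °C in tryptic soy broth, subcultured for 18 h, and exposed to pure volatile compounds (>95% purity). Growth was followed by Bioscreen C optical density every 24 h for 72 h against a 10% Tween 80 control.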

Listeria monocytogenes [10] = assay: Antimicrobial activity against Listeria monocytogenes ATCC 19111 assessed as growth inhibition rate at 0.068 mg/l after 72 hr by spectrophotometry; settings: ATCC 19111, 72 h, read-out: GI; summary of the method: as §5
Listeria monocytogenes [11] = assay: Antimicrobial activity against Listeria monocytogenes ATCC 19111 assessed as growth inhibition rate at 6.8 mg/l after 72 hr by spectrophotometry; settings: ATCC 19111, 72 h, read-out: GI; summary of the method: as §5
Escherichia coli [12] = assay: Antimicrobial activity against Escherichia coli O157:H7 ATCC 43894 assessed as growth inhibition rate at 0.017 mg/l after 72 hr by spectrophotometry; settings: O157:H7 ATCC 43894, 72 h, read-out: GI
Bacillus cereus [13] = assay: Antimicrobial activity against Bacillus cereus ATCC 11778 assessed as growth inhibition rate at 3.4 mg/l after 72 hr by spectrophotometry; settings: ATCC 11778, 72 h, read-out: GI; summary of the method: as §4
Salmonella typhimurium [14] = assay: Antimicrobial activity against Salmonella enterica subsp. enterica serovar Typhimurium ATCC 14028 assessed as growth inhibition rate at 0.017 mg/l after 72 hr by spectrophotometry; settings: ATCC 14028, 72 h, read-out: GI; summary of the method: as §3
Escherichia coli [15] = assay: Antimicrobial activity against Escherichia coli O157:H7 ATCC 43894 assessed as growth inhibition rate at 0.068 mg/l after 72 hr by spectrophotometry; settings: O157:H7 ATCC 43894, 72 h, read-out: GI
Vibrio parahaemolyticus [16] = assay: Antimicrobial activity against Vibrio parahaemolyticus ATCC 33844 assessed as growth inhibition rate at 6.8 mg/l after 72 hr by spectrophotometry; settings: ATCC 33844, 72 h, read-out: GI; summary of the method: as §2
Salmonella typhimurium [17] = assay: Antimicrobial activity against Salmonella enterica subsp. enterica serovar Typhimurium ATCC 14028 assessed as growth inhibition rate at 0.68 mg/l after 72 hr by spectrophotometry; settings: ATCC 14028, 72 h, read-out: GI; summary of the method: as §3
Salmonella typhimurium [18] = assay: Antimicrobial activity against Salmonella enterica subsp. enterica serovar Typhimurium ATCC 14028 assessed as growth inhibition rate at 0.068 mg/l after 72 hr by spectrophotometry; settings: ATCC 14028, 72 h, read-out: GI; summary of the method: as §3
Staphylococcus aureus [19] = assay: Antimicrobial activity against Staphylococcus aureus ATCC 25923 assessed as growth inhibition rate at 3.4 mg/l after 72 hr by spectrophotometry; settings: ATCC 25923, 72 h, read-out: GI; summary of the method: as §1
Bacillus cereus [20] = assay: Antimicrobial activity against Bacillus cereus ATCC 11778 assessed as growth inhibition rate at 0.34 mg/l after 72 hr by spectrophotometry; settings: ATCC 11778, 72 h, read-out: GI; summary of the method: as §4
Bacillus cereus [21] = assay: Antimicrobial activity against Bacillus cereus ATCC 11778 assessed as growth inhibition rate at 0.068 mg/l after 72 hr by spectrophotometry; settings: ATCC 11778, 72 h, read-out: GI; summary of the method: as §4
Staphylococcus aureus [22] = assay: Antimicrobial activity against Staphylococcus aureus ATCC 25923 assessed as growth inhibition rate at 0.068 mg/l after 72 hr by spectrophotometry; settings: ATCC 25923, 72 h, read-out: GI
Staphylococcus aureus [23] = assay: Antimicrobial activity against Staphylococcus aureus ATCC 25923 assessed as growth inhibition rate at 0.017 mg/l after 72 hr by spectrophotometry; settings: ATCC 25923, 72 h, read-out: GI
Listeria monocytogenes [24] = assay: Antimicrobial activity against Listeria monocytogenes ATCC 19111 assessed as growth inhibition rate at 0.68 mg/l after 72 hr by spectrophotometry; settings: ATCC 19111, 72 h, read-out: GI; summary of the method: as §5
Escherichia coli [25] = assay: Antimicrobial activity against Escherichia coli O157:H7 ATCC 43894 assessed as growth inhibition rate at 0.68 mg/l after 72 hr by spectrophotometry; settings: O157:H7 ATCC 43894, 72 h, read-out: GI
Vibrio parahaemolyticus [26] = assay: Antimicrobial activity against Vibrio parahaemolyticus ATCC 33844 assessed as growth inhibition rate at 0.068 mg/l after 72 hr by spectrophotometry; settings: ATCC 33844, 72 h, read-out: GI
Bacillus cereus [27] = assay: Antimicrobial activity against Bacillus cereus ATCC 11778 assessed as growth inhibition rate at 0.017 mg/l after 72 hr by spectrophotometry; settings: ATCC 11778, 72 h, read-out: GI; summary of the method: as §4
Vibrio parahaemolyticus [28] = assay: Antimicrobial activity against Vibrio parahaemolyticus ATCC 33844 assessed as growth inhibition rate at 0.34 mg/l after 72 hr by spectrophotometry; settings: ATCC 33844, 72 h, read-out: GI
Listeria monocytogenes [29] = assay: Antimicrobial activity against Listeria monocytogenes ATCC 19111 assessed as growth inhibition rate at 0.34 mg/l after 72 hr by spectrophotometry; settings: ATCC 19111, 72 h, read-out: GI; summary of the method: as §5
Salmonella typhimurium [30] = assay: Antimicrobial activity against Salmonella enterica subsp. enterica serovar Typhimurium ATCC 14028 assessed as growth inhibition rate at 6.8 mg/l after 72 hr by spectrophotometry; settings: ATCC 14028, 72 h, read-out: GI; summary of the method: as §3
Escherichia coli [31] = assay: Antimicrobial activity against Escherichia coli O157:H7 ATCC 43894 assessed as growth inhibition rate at 3.4 mg/l after 72 hr by spectrophotometry; settings: O157:H7 ATCC 43894, 72 h, read-out: GI
Vibrio parahaemolyticus [32] = assay: Antimicrobial activity against Vibrio parahaemolyticus ATCC 33844 assessed as growth inhibition rate at 0.017 mg/l after 72 hr by spectrophotometry; settings: ATCC 33844, 72 h, read-out: GI
Vibrio parahaemolyticus [33] = assay: Antimicrobial activity against Vibrio parahaemolyticus ATCC 33844 assessed as growth inhibition rate at 0.68 mg/l after 72 hr by spectrophotometry; settings: ATCC 33844, 72 h, read-out: GI; summary of the method: as §2
Salmonella typhimurium [34] = assay: Antimicrobial activity against Salmonella enterica subsp. enterica serovar Typhimurium ATCC 14028 assessed as growth inhibition rate at 3.4 mg/l after 72 hr by spectrophotometry; settings: ATCC 14028, 72 h, read-out: GI; summary of the method: as §3
Listeria monocytogenes [35] = assay: Antimicrobial activity against Listeria monocytogenes ATCC 19111 assessed as growth inhibition rate at 0.017 mg/l after 72 hr by spectrophotometry; settings: ATCC 19111, 72 h, read-out: GI; summary of the method: as §5
Staphylococcus aureus [36] = assay: Antimicrobial activity against Staphylococcus aureus ATCC 25923 assessed as growth inhibition rate at 0.34 mg/l after 72 hr by spectrophotometry; settings: ATCC 25923, 72 h, read-out: GI

## CC/C=C/C=C/C=O [2,4-HEPTADIENAL]
Staphylococcus aureus [1]
  inhibition of growth at 6.8 µg/mL: 95.5%
Vibrio parahaemolyticus [2]
  inhibition of growth at 3.4 µg/mL: 82.4%
Salmonella typhimurium [3]
  inhibition of growth at 0.34 µg/mL: 8.6%
Escherichia coli [4]
  inhibition of growth at 0.34 µg/mL: 1.3%
Escherichia coli [5]
  inhibition of growth at 6.8 µg/mL: 27.5%
Bacillus cereus [6]
  inhibition of growth at 6.8 µg/mL: 100%
Staphylococcus aureus [7]
  inhibition of growth at 0.68 µg/mL: 4.9%
Bacillus cereus [8]
  inhibition of growth at 0.68 µg/mL: 11%
Listeria monocytogenes [9]
  inhibition of growth at 3.4 µg/mL: 34.5%
Listeria monocytogenes [10]
  inhibition of growth at 0.068 µg/mL: 0.8%
Listeria monocytogenes [11]
  inhibition of growth at 6.8 µg/mL: 51.6%
Escherichia coli [12]
  inhibition of growth at 0.017 µg/mL: 0.5%
Bacillus cereus [13]
  inhibition of growth at 3.4 µg/mL: 92.9%
Salmonella typhimurium [14]
  inhibition of growth at 0.017 µg/mL: 5.8%
Escherichia coli [15]
  inhibition of growth at 0.068 µg/mL: 0.5%
Vibrio parahaemolyticus [16]
  inhibition of growth at 6.8 µg/mL: 99%
Salmonella typhimurium [17]
  inhibition of growth at 0.68 µg/mL: 18.2%
Salmonella typhimurium [18]
  inhibition of growth at 0.068 µg/mL: 8.8%
Staphylococcus aureus [19]
  inhibition of growth at 3.4 µg/mL: 80.9%
Bacillus cereus [20]
  inhibition of growth at 0.34 µg/mL: 1.8%
Bacillus cereus [21]
  inhibition of growth at 0.068 µg/mL: 1.1%
Staphylococcus aureus [22]
  inhibition of growth at 0.068 µg/mL: 0%
Staphylococcus aureus [23]
  inhibition of growth at 0.017 µg/mL: 0%
Listeria monocytogenes [24]
  inhibition of growth at 0.68 µg/mL: 5.9%
Escherichia coli [25]
  inhibition of growth at 0.68 µg/mL: 4.4%
Vibrio parahaemolyticus [26]
  inhibition of growth at 0.068 µg/mL: 5.8%
Bacillus cereus [27]
  inhibition of growth at 0.017 µg/mL: 0%
Vibrio parahaemolyticus [28]
  inhibition of growth at 0.34 µg/mL: 6.1%
Listeria monocytogenes [29]
  inhibition of growth at 0.34 µg/mL: 1.6%
Salmonella typhimurium [30]
  inhibition of growth at 6.8 µg/mL: 88.6%
Escherichia coli [31]
  inhibition of growth at 3.4 µg/mL: 16.6%
Vibrio parahaemolyticus [32]
  inhibition of growth at 0.017 µg/mL: 5.6%
Vibrio parahaemolyticus [33]
  inhibition of growth at 0.68 µg/mL: 11.4%
Salmonella typhimurium [34]
  inhibition of growth at 3.4 µg/mL: 57.8%
Listeria monocytogenes [35]
  inhibition of growth at 0.017 µg/mL: 0.1%
Staphylococcus aureus [36]
  inhibition of growth at 0.34 µg/mL: 2.8%
